The values below come from ChEMBL document CHEMBL3414542, “Design and synthesis of celastrol derivatives as anticancer agents” (Eur J Med Chem, 2015).

Usually IC50 stands for the concentration that gives 50% inhibition. The logP is the decadic logarithm of the partition coefficient of the neutral form, usually between octanol and water. A high value points to a more lipophilic compound.

Data set [1] addresses Telomerase reverse transcriptase (Homo sapiens, UniProt O14746). The data set can be described thus: Inhibition of telomerase in human MGC803 cell extracts after 24 hrs by TRAP-PCR-ELISA. The arrangement: species or system MGC-803. The method, boiled down:
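MGC-803 cells were grown in DMEM with 10% FBS, streptomycin and penicillin at 37 °C, 5% CO2, and 5 × 10^4 cells were seeded and allowed to adhere. Cells were exposed to staurosporine and test agents (60 to 0.0821 […] series) for 24 h, then scraped, washed, lysed in RIPA buffer on ice for 30 min, and spun at 12,000 g for 20 min at 4 °C. Extract (2 µL) was run in a TRAP-PCR-ELISA with anti-DIG peroxidase detection and read at 490 nm. Values are mean ± SD.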

Data set [2] has as its system HepG2. Kind of data set: Anticancer activity against human HepG2 cells assessed as cell survival after 48 hrs by MTT assay. In kind it is functional, cell-based. The note with it: HepG2, 48 h. The method, boiled down:
(§1)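 MTT colorimetric assay. MTT was added (4 h, 37 °C), followed by DMSO, and absorbance was read at 570 nm. IC50 is the concentration giving 50% cell survival. Values are the mean ± SD of three independent experiments in triplicate.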

In data set [3] the test system is MGC-803. Kind of data set: Anticancer activity against human MGC803 cells assessed as cell survival after 48 hrs by MTT assay. In kind it is functional, cell-based. The note with it: MGC-803, 48 h. The method, boiled down: as §1
(In general: Tetrazolium assays rely on reduction of a dye to a coloured formazan, in cell work by metabolically active cells.)

Data set [4] in a line: Anticancer activity against human SGC7901 cells assessed as cell survival after 48 hrs by MTT assay. The note with it: SGC-7901, 48 h. In kind it is functional, cell-based. The method, boiled down:
as §1

Data set [5] is described as follows: Anticancer activity against human SMMC7721 cells assessed as cell survival after 48 hrs by MTT assay. Conditions: SMMC-7721, 48 h. It counts as functional, cell-based. The method, boiled down:
as §1

A short description of data set [6]: Octanol-water partition coefficient, log P of the compound by shake-flask method. In kind it is physicochemical. The method, boiled down:
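Shake-flask method: the solute was dissolved in octanol and water and its concentration in each phase was measured by HPLC. Log P is the logarithm of the octanol/aqueous concentration ratio.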

Data set [7] deals with SMMC-7721. The data set can be described thus: Induction of apoptosis in human SMMC7721 cells assessed as non-viable cells at 0.5 uM after 48 hrs by annexin V/PI staining based flow cytometry (reference value: 1.56%). In kind it is functional. (In general: Flow cytometry measures light scatter and fluorescence of single cells or particles in a stream.)
Data set [8] deals with MGC-803. Kind of data set: Ratio of celastrol IC50 to compound IC50 for human MGC803 cells assessed as cell survival after 48 hrs by MTT assay. In kind it is functional.
The subject of data set [9] is SMMC-7721. The data set can be described thus: Induction of apoptosis in human SMMC7721 cells assessed as necrotic cells at 0.5 uM after 48 hrs by annexin V/PI staining based flow cytometry (reference value: 0%). In kind it is functional.
Data set [10] has as its system SMMC-7721. The data set can be described thus: Induction of apoptosis in human SMMC7721 cells assessed […] cells at 0.5 uM after 48 hrs by annexin V/PI staining based flow cytometry (reference value: 0.434%). It counts as functional. The note with it: SMMC-7721, 48 h, read-out: Activity.
For data set [11], the system named is SMMC-7721. The data set can be described thus: Induction of apoptosis in human SMMC7721 cells assessed as normal cells at 0.5 uM after 48 hrs by annexin V/PI staining based flow cytometry (reference value: 98%). In kind it is functional.
Data set [12] deals with HepG2. Kind of data set: Ratio of celastrol IC50 to compound IC50 for human HepG2 cells assessed as cell survival after 48 hrs by MTT assay. It counts as functional.

Structures are written as SMILES.

Sequence of Telomerase reverse transcriptase (O14746 whole entry): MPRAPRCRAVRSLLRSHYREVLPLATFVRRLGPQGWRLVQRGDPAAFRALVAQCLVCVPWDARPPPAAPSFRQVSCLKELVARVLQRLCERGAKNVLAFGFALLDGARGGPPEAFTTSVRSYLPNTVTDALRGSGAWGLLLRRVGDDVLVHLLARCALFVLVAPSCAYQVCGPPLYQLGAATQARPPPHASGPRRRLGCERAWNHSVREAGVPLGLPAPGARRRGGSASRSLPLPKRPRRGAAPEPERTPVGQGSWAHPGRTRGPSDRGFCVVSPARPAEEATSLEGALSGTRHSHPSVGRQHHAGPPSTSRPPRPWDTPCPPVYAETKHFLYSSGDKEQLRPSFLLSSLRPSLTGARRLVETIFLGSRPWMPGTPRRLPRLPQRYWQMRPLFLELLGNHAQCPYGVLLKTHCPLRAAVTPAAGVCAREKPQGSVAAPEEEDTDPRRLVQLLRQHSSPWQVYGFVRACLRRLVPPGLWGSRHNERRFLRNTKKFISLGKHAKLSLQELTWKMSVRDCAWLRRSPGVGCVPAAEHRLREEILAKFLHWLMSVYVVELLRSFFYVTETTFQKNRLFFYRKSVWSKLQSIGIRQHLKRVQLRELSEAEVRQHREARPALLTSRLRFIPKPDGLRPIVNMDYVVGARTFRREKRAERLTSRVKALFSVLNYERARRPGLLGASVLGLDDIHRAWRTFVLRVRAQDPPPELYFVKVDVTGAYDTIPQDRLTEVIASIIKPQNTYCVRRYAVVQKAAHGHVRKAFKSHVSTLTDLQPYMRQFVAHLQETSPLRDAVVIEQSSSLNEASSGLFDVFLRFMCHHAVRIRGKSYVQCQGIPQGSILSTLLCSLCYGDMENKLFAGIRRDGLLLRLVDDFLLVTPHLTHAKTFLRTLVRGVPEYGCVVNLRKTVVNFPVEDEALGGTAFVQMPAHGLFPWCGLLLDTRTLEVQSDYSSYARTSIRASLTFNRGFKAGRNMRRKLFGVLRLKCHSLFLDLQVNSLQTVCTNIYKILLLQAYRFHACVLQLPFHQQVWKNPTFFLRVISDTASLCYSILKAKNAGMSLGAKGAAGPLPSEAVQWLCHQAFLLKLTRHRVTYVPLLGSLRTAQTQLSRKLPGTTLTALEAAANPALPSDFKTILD

Regarding `C/C(=C\C(=O)Nc1ccccc1C(=O)O)c1ccc2ccccc2c1`, the IC50 in data set [1] is 0.41 µM.

On to `CCOC(=O)[C@]1(C)CC[C@]2(C)CC[C@]3(C)C4=CC=C5C(=CC(=O)C(O)=C5C)[C@]4(C)CC[C@@]3(C)[C@@H]2C1`, for which the IC50 amounted to 15.2 µM in data set [2]; 12 µM in data set [3]; 11.5 µM in data set [4]; 18.6 µM in [1]; 9.28 µM in [5]. This molecule also showed a logP in data set [6] of 4.98.

For `CNC(=O)[C@]1(C)CC[C@]2(C)CC[C@]3(C)C4=CC=C5C(=CC(=O)C(O)=C5C)[C@]4(C)CC[C@@]3(C)[C@@H]2C1`, the 50% inhibitory concentration (IC50) in [2] came to 10.6 µM; in [3] it was 24.1 µM; in [4] it was 9.38 µM; in data set [1], 15.1 µM; in [5] it was 7.62 µM. The molecule also came in with a logP in data set [6] of 3.96.

With `CC1=C(O)C(=O)C=C2C1=CC=C1[C@@]2(C)CC[C@@]2(C)[C@@H]3C[C@](C)(C(=O)N(C)C)CC[C@]3(C)CC[C@]12C`, the IC50 in data set [2] was found to be 11.2 µM; in data set [3] it was 6.3 µM; in data set [4] it was 10.5 µM; in data set [1], 21 µM; in data set [5] it was 20 µM. In addition, the log partition coefficient (logP) in [6] came to 4.2.

Take `CC1=C(O)C(=O)C=C2C1=CC=C1[C@@]2(C)CC[C@@]2(C)[C@@H]3C[C@](C)(C(=O)NCCO)CC[C@]3(C)CC[C@]12C`: the Activity is reported as 48% in data set [7], 1.24% in data set [9] and 37.6% in data set [11]. For the same molecule, the “Ratio IC50” value in [8] was found to be 4; in data set [12] it was 6.6. The concentration for half-maximal inhibition (IC50) was found to be 0.61 µM in [2]; 0.39 µM in [3]; 0.16 µM in data set [4]; 0.11 µM in data set [1]; 0.3 µM in data set [5]. Also, the viability at 0.5 µM in data set [10] amounted to 13.2%. In addition, the logP in data set [6] was determined as 3.44.

In the case of `CC1=C(O)C(=O)C=C2C1=CC=C1[C@@]2(C)CC[C@@]2(C)[C@@H]3C[C@](C)(C(=O)NCC(C)O)CC[C@]3(C)CC[C@]12C` (stereo partly specified), the figures for the “Ratio IC50” value in data set [8] and in [12] were 1.3 and 14.3, respectively. For the same molecule, the IC50 in [2] was determined as 0.28 µM; in data set [3] it was 1.22 µM; in data set [4], 0.1 µM; in data set [1] it was 0.34 µM; in [5] it was 0.61 µM. Besides, in [6], the logP worked out at 3.49.

Turning to `CCCCNC(=O)[C@]1(C)CC[C@]2(C)CC[C@]3(C)C4=CC=C5C(=CC(=O)C(O)=C5C)[C@]4(C)CC[C@@]3(C)[C@@H]2C1`, the concentration for half-maximal inhibition (IC50) worked out at 3.07 µM in data set [2], 3.55 µM in [3], 4.9 µM in data set [4] and 6.88 µM in data set [5].

As for `CC1=C(O)C(=O)C=C2C1=CC=C1[C@@]2(C)CC[C@@]2(C)[C@@H]3C[C@](C)(C(=O)N4CCOCC4)CC[C@]3(C)CC[C@]12C`, the IC50 came to 22.7 µM in [2]; 30.7 µM in [3]; 8.74 µM in data set [4]; 8.01 µM in [1]; 10.7 µM in data set [5]. The lipophilicity (logP) in data set [6] came to 3.8.

As for `CC1=C(O)C(=O)C=C2C1=CC=C1[C@@]2(C)CC[C@@]2(C)[C@@H]3C[C@](C)(C(=O)N4CCN(CCN5CCOCC5)CC4)CC[C@]3(C)CC[C@]12C`, the IC50 in data set [2] came to 16.4 µM; in data set [3], 13.4 µM; in [4] it was 8.1 µM; in data set [1] it was 15.2 µM; in data set [5], 12.3 µM. Also, the log partition coefficient (logP) in [6] amounted to 3.5.

For the molecule `CC1=C(O)C(=O)C=C2C1=CC=C1[C@@]2(C)CC[C@@]2(C)[C@@H]3C[C@](C)(C(=O)N4CCN(CCO)CC4)CC[C@]3(C)CC[C@]12C`, the IC50 in [2] is 8.7 µM; in [3] it was 10.3 µM; in data set [4] it was 3.81 µM; in data set [1], 2.01 µM; in data set [5] it was 1.84 µM. In data set [6], this molecule returned a logP of 3.44.

With `CC1=C(O)C(=O)C=C2C1=CC=C1[C@@]2(C)CC[C@@]2(C)[C@@H]3C[C@](C)(C(=O)N4CCN(CCN(C)C)CC4)CC[C@]3(C)CC[C@]12C`, the half-inhibitory concentration (IC50) was 5.21 µM in [2]; 1 µM in [3]; 1.33 µM in [4]; 1.41 µM in data set [1]; 2.58 µM in data set [5]. The lipophilicity (logP) in data set [6] was 3.95.

Turning to `CC1=C(O)C(=O)C=C2C1=CC=C1[C@@]2(C)CC[C@@]2(C)[C@@H]3C[C@](C)(C(=O)O)CC[C@]3(C)CC[C@]12C` [CELASTROL], the IC50 was 4.01 µM in data set [2]; 1.55 µM in data set [3]; 0.15 µM in [4]; 0.78 µM in [1]; 0.58 µM in data set [5]. This molecule also displayed a logP in data set [6] of 4.38.

For `COc1cccc2c1C(=O)c1c(O)c3c(c(O)c1C2=O)C[C@@](O)(C(=O)CO)C[C@@H]3O[C@H]1C[C@H](N)[C@H](O)[C@H](C)O1` [DOXORUBICIN], the half-inhibitory concentration (IC50) in [2] amounted to 0.87 µM; in data set [3], 1.19 µM; in [4], 1.45 µM; in data set [5], 1.22 µM.

`O=c1[nH]cc(F)c(=O)[nH]1` [FLUOROURACIL]: the 50% inhibitory concentration (IC50) in [2] came to 5.86 µM; in data set [3] it was 3.58 µM; in data set [4], 6.12 µM; in [5] it was 4.87 µM.
